According to ChEMBL document CHEMBL1123394, “Systematic synthesis and biological evaluation of alpha- and beta-D-xylofuranosyl nucleosides of the five naturally occurring bases in nucleic acids and related analogues” (J Med Chem, 1986):
Converted amounts (≈) assume the structure as drawn.

Columns and labels:
Vero [1] = assay: Antiviral activity was measured against forest virus in african green monkey kidney (Vero B) cells.; type: functional; details: Chlorocebus sabaeus
Outline: (§1)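 Inhibition of virus-induced cytopathogenicity scored in cell culture monolayers. Test compounds dissolved in growth medium at 100, 10, or 1 μg/mL or less.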

WI-38 [2] = assay: Concentration required for microscopically detectable alteration of the normal cell morphology in Wi-38 cells.; type: functional; details: Homo sapiens
Outline: (§2)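 Host-cell morphology inspected microscopically for detectable alteration, with compounds in growth medium at up to 200 or 400 μg/mL.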

Vero [3] = assay: Concentration required for microscopically detectable alteration of the normal cell morphology in Vero B cells.; type: functional; details: Chlorocebus sabaeus; outline: as §2
WI-38 [4] = assay: Antiviral activity was measured against Rhino virus-1A in human diploid (WI-38) cells.; type: functional; outline: as §1
Vero [5] = assay: Antiviral activity was measured against Sindbis virus in african green monkey kidney (Vero B) cells.; type: functional; details: Chlorocebus sabaeus; outline: as §1
Vero [6] = assay: Antiviral activity was measured against Reo virus-1 in african green monkey kidney (Vero B) cells.; type: functional; details: Chlorocebus sabaeus; outline: as §1
[7] = Antiviral activity was measured against vaccinia virus in rabbit kidney cells.; type: functional; details: Oryctolagus cuniculus
Outline: (§3)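 Inhibition of virus-induced cytopathogenicity in cell culture. Compounds were dissolved in growth medium at 100, 10 or 1 μg/mL or less.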

WI-38 [8] = assay: Antiviral activity was measured against Rhino virus-9 in human diploid (WI-38) cells.; type: functional; outline: as §1
Vero [9] = assay: Antiviral activity was measured against Coxsackie virus B4 in african green monkey kidney (Vero B) cells.; type: functional; details: Chlorocebus sabaeus; outline: as §1
HeLa [10] = assay: Antiviral activity was measured against Coxsackie virus B4 in HeLa cells.; type: functional; details: Homo sapiens; outline: as §3
[11] = Antiviral activity was measured against Herpes simplex virus (HSV-2 G) in rabbit kidney cells.; type: functional; details: Oryctolagus cuniculus; outline: as §1
[12] = Concentration required for microscopically detectable alteration of the normal cell morphology in PRK cells.; type: functional; details: Oryctolagus cuniculus; outline: as §2
HeLa [13] = assay: Concentration required for microscopically detectable alteration of the normal cell morphology in HeLa cells.; type: functional; details: Homo sapiens; outline: as §2
HeLa [14] = assay: Antiviral activity was measured against vesicular stomatitis virus in HeLa cells.; type: functional; details: Homo sapiens; outline: as §3
Vero [15] = assay: Antiviral activity was measured against Parainfluenza virus-3 in african green monkey kidney (Vero B) cells.; type: functional; details: Chlorocebus sabaeus; outline: as §1
[16] = Antiviral activity was measured against Herpes simplex virus (HSV-1 KOS) in rabbit kidney cells.; type: functional; details: Oryctolagus cuniculus; outline: as §3
[17] = Antiviral activity was measured against vesicular stomatitis virus in rabbit kidney cells.; type: functional; details: Oryctolagus cuniculus; outline: as §3
[18] = Antiviral activity was measured against Vaccinia virus in rabbit kidney cells.; type: functional; details: Oryctolagus cuniculus; outline: as §3
[19] = Concentration required to reduce DNA synthesis in primary rabbit kidney cells using [3H-Methyl]-dThd incorporation; type: functional; details: Oryctolagus cuniculus, read-out: ID50 (the source's name)
Outline: (§4)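 Primary rabbit kidney cells with compounds in growth medium at 100, 10, or 1 μg/mL or less. Cell number and incorporation of [3H-methyl]dThd (DNA), [3H-5]Urd (RNA) or [3H2-4,5]leucine (protein) measured. ID50 taken as the dose giving 50% reduction in cell number or in DNA, RNA or protein synthesis.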

Mus musculus [20] = assay: Toxicity of compound against mice was determined at a concentration of 100 mg/kg; type: organism-based; set-up: dose 100 mg/kg; details: in vivo
Outline: (§5)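 Swiss mice (20-24 g) received a single intraperitoneal dose of 100-2,000 mg/kg. Compound was suspended in distilled water containing 0.2 g Tween 80 and 0.2 g (carboxymethyl)cellulose per 100 mL. Mice were followed for 14 days for acute toxicity.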

Mus musculus [21] = assay: Toxicity of compound against mice was determined at a concentration of 2000 mg/kg; type: organism-based; set-up: dose 2000 mg/kg; details: in vivo; outline: as §5
Mus musculus [22] = assay: Toxicity of compound against mice was determined at a concentration of 750 mg/kg; type: organism-based; set-up: dose 750 mg/kg; details: in vivo; outline: as §5
[23] = dose required to reduce primary rabbit kidney cell growth; type: functional; details: Oryctolagus cuniculus, read-out: ID50 (the source's name); outline: as §4
[24] = Concentration required to reduce RNA synthesis in primary rabbit kidney cells using [3H-5]-Urd incorporation; type: functional; details: Oryctolagus cuniculus, read-out: ID50 (the source's name); outline: as §4
Mus musculus [25] = assay: Toxicity of compound against mice was determined at a concentration of 250 mg/kg; type: organism-based; set-up: dose 250 mg/kg; details: in vivo; outline: as §5
Mus musculus [26] = assay: Efficacy expressed as number of surviving mice infected with herpetic encephalitis at dose of 150 mg/kg; type: functional
Outline: (§6)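 Young mice (10 g) were inoculated intracerebrally with 0.03 mL of herpes simplex virus suspension containing ca. 4 CCID50. Compound was given at 75 or 150 mg/kg per day as two daily intraperitoneal injections for 4 days. Read-out was the number of surviving mice.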

[27] = Concentration required to reduce protein synthesis in primary rabbit kidney cells usingi [3H2-4,5]leucine incorporation; type: functional; details: Oryctolagus cuniculus, read-out: ID50 (the source's name); outline: as §4
Mus musculus [28] = assay: Toxicity of compound against mice was determined at a concentration of 1200 mg/kg; type: organism-based; set-up: dose 1200 mg/kg; details: in vivo; outline: as §5
[29] = Antiviral activity was measured against Vesicular stomatitis virus in rabbit kidney cells.; type: functional; details: Oryctolagus cuniculus; outline: as §3
Mus musculus [30] = assay: Efficacy expressed as number of surviving mice infected with herpetic encephalitis at dose of 0 mg/kg; type: functional
Mus musculus [31] = species: Mus musculus; assay: Efficacy expressed as number of surviving mice infected with herpetic encephalitis at dose of 75 mg.kg; type: functional; outline: as §6

Structure (SMILES)	MCC (Vero [1])	MCC (WI-38 [2])	MCC (Vero [3])	MCC (WI-38 [4])	MCC (Vero [5])	MCC (Vero [6])	MCC (WI-38 [8])	MCC (Vero [9])	MCC (HeLa [10])	MCC [11]	MCC [12]	MCC (HeLa [13])	MCC (HeLa [14])	MCC (Vero [15])	MCC [16]	MCC [17]	also measured
Nc1nccc2c1ncn2[C@@H]1C[C@H](CO)[C@@H](O)[C@H]1O [3-DEAZAARISTEROMYCIN A]	> 400 µg/mL	> 400 µg/mL	≥ 400 µg/mL	> 400 µg/mL	> 400 µg/mL	2 µg/mL	> 400 µg/mL	0.7 µg/mL	> 400 µg/mL	> 400 µg/mL	> 400 µg/mL	≥ 400 µg/mL	2 µg/mL	0.2 µg/mL	> 400 µg/mL	0.7 µg/mL	MCC [7]: 2 µg/mL
Nc1nc(O)c2c(n1)[nH]c[n+]2C1O[C@H](CO)[C@H](O)[C@H]1O (stereo not given in full)	> 200 µg/mL	> 400 µg/mL	400 µg/mL	> 200 µg/mL	> 200 µg/mL	> 200 µg/mL	> 200 µg/mL	> 200 µg/mL	> 400 µg/mL	> 400 µg/mL	> 400 µg/mL	> 400 µg/mL		> 200 µg/mL	> 400 µg/mL		
O=c1ccn(C2O[C@H](CO)[C@H](O)[C@H]2O)c(=O)[nH]1 (stereo not given in full)	> 400 µg/mL	> 400 µg/mL	> 400 µg/mL	> 400 µg/mL	> 400 µg/mL	> 400 µg/mL	> 400 µg/mL	> 400 µg/mL	> 400 µg/mL	300 µg/mL	> 400 µg/mL	> 400 µg/mL		> 400 µg/mL	300 µg/mL	> 200 µg/mL	MCC [18]: 150 µg/mL
Nc1ncnc2c1ncn2[C@@H]1O[C@H](CO)[C@@H](O)[C@@H]1O [VIDARABINE]	> 100 µg/mL	≥ 100 µg/mL	≥ 200 µg/mL	> 100 µg/mL	> 100 µg/mL	150 µg/mL	> 100 µg/mL	> 100 µg/mL	> 100 µg/mL	10 µg/mL	≥ 200 µg/mL	≥ 200 µg/mL	150 µg/mL	150 µg/mL	20 µg/mL		IC50 [19]: 31 µg/mL (≈ 116 µM); No. of dead mice (Mus musculus [20]): 0; No. of dead mice (Mus musculus [21]): 0; No. of dead mice (Mus musculus [22]): 0; IC50 [23]: 27 µg/mL (≈ 101 µM); MCC [18]: 2 µg/mL; IC50 [24]: 15 µg/mL (≈ 56.1 µM); No. of dead mice (Mus musculus [25]): 0; Efficacy (Mus musculus [26]): 0 mg/kg; IC50 [27]: > 200 µg/mL; No. of dead mice (Mus musculus [28]): 0; MCC [29]: 70 µg/mL; Efficacy (Mus musculus [30]): 0 mg/kg; Efficacy (Mus musculus [31]): 0 mg/kg
NC(=O)c1ncn([C@H]2O[C@H](CO)[C@H](O)[C@H]2O)c1N	> 400 µg/mL	> 400 µg/mL	> 400 µg/mL	> 400 µg/mL	> 400 µg/mL	> 400 µg/mL	> 400 µg/mL	> 300 µg/mL	> 400 µg/mL	> 400 µg/mL	> 400 µg/mL	> 400 µg/mL		> 400 µg/mL	> 400 µg/mL		
Nc1ncnc2c1ncn2C[C@H](O)CO [(S)-DHPA]	> 400 µg/mL	> 400 µg/mL	> 400 µg/mL	150 µg/mL	> 400 µg/mL	100 µg/mL	> 400 µg/mL	100 µg/mL	> 400 µg/mL	> 400 µg/mL	> 400 µg/mL	> 400 µg/mL	70 µg/mL	> 400 µg/mL	> 400 µg/mL	20 µg/mL	MCC [7]: 20 µg/mL
Nc1nc2c(ncn2[C@@H]2O[C@H](CO)[C@H](O)[C@H]2O)c(=O)[nH]1																	No. of dead mice (Mus musculus [20]): 2; No. of dead mice (Mus musculus [22]): 8; No. of dead mice (Mus musculus [25]): 5
